Most compounds without a hit are left out; they make up all but 5.5% or so of the library.
tolC growth inh: growth inhibitors of E. coli tolC mutant, primary screen, strain BW25113 ΔtolC::kan, 384-well; growth inhibition, % at 10 µM (by protocol); 65,000 tested, 2.2% active; OD615; AID 573, 2007;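 active = growth inhibition at or above a cutoff equal to the mean over every tested compound plus 3 SD, cut at about 60% in these data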;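 also: growth measured after 20 h incubation at 37 °C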
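System: E. coli ΔtolC::kan strain BW25113; Buffer or medium: LB broth supplemented with 50 µg/mL kanamycin; Compound: 10 µM final, single dose; Incubation: bacterial growth with compound for 20 h at 37 °C; Signal: A615 absorbance measurement; Evaluation: growth inhibition in percent.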
E coli WT exp: growth inhibitors of wild-type E. coli, primary screen, strain BW25113, expanded library, OD600; OD600 absorbance; growth inhibition, % at 100 µM; 98,000 tested, 0.15% active;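 active = growth inhibition above about 50% at one test dose, limit read from the data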;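 also: growth measured after 20 h incubation at 37 °C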
PLAP activator: PLAP enzyme activators, biochemical, luminescence, HTS | 96,000 tested, 1.2% active | activation fold at 20 µM | AID 696, 2007 | Alkaline phosphatase, placental type (Homo sapiens), P05187 | purified PLAP enzyme, luminescent substrate read-out; active compounds read high; in the data active = activation fold above about 2
Target sequence (P05187 whole entry, looked up): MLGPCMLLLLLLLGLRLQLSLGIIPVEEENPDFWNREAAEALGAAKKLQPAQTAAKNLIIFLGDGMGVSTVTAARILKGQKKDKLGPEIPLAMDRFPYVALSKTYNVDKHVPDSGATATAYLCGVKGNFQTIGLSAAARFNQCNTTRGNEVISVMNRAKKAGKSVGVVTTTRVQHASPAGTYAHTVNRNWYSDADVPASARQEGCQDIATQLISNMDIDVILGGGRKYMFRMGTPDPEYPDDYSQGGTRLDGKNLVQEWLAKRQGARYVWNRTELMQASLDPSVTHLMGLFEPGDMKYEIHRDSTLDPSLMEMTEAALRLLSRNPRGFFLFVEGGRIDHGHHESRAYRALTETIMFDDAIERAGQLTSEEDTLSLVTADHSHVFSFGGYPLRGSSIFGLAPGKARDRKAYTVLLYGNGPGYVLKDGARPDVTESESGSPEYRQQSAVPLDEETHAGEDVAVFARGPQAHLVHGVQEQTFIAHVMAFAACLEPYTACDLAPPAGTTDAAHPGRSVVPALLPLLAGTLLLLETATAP
PostGolgi yeast: phenotypic screen on post-Golgi transport, primary screen; post-Golgi transport phenotypic cell assay; inhibition, % at 10 µM; AID 739, 2007; 98,000 tested, 0.9% active;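 also: yeast cells grown in 1536-well plates; yeast grown about 18 h at 30C before absorbance read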
PostGolgi ctrl: growth inhibition of yeast control strain, primary screen, counter-screen for post-Golgi transport modulator project; inhibition, % at 10 µM; 98,000 tested, 5% active; AID 738, 2007; efflux-deficient yeast background strain, growth absorbance A615, 16 h
HePTP inhibitor: inhibitors of human HePTP phosphatase, primary screen, biochemical, absorbance, leukemia target | 110,000 tested, 0.64% active | recombinant HePTP phosphatase activity, OD absorbance | Tyrosine-protein phosphatase non-receptor type 7 (Homo sapiens), P35236 | inhibition, % at 20 µM; in the data active = inhibition above about 50%;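 also: plate controls were vehicle for no effect and reference inhibitor for full effect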
* marks the source's active call; other numbers are inactive results. Rule as the data show it, unless noted: active = inhibition above about 30%; inactive = the rest.

How did Nc1nc(CSc2nnnn2-c2ccccc2)nc(N2CCCc3ccccc32)n1 do in these assays?
tolC growth inh: 48; E coli WT exp: -3; PostGolgi yeast: 4; PostGolgi ctrl: 57*; HePTP inhibitor: -8

What do the screens show for `CCOc1ccc(S(=O)(=O)NCCOC)cc1C`?
E coli WT exp: 10; PLAP activator: 0.9; PostGolgi yeast: -3; PostGolgi ctrl: 45*

Results for O=C(Nc1ccc(Cl)cc1)NC1CCCCC1Cc1ccco1 (stereo unspecified) ?
E coli WT exp: 9; PLAP activator: 1.1; PostGolgi yeast: 24; PostGolgi ctrl: 26

Results for CCCn1c(SCC(=O)Nc2ccccc2N2CCCCC2)nc2c1c(=O)n(C)c(=O)n2C ?
tolC growth inh: 65*; E coli WT exp: -12; PLAP activator: 1.7; PostGolgi yeast: 12; PostGolgi ctrl: 22; HePTP inhibitor: -8

How did CC1C/C(=C/c2cccn2C)C(=O)/C(=C/c2cccn2C)C1 (stereo unspecified) do in these assays?
E coli WT exp: 3; PLAP activator: 1.4; PostGolgi yeast: 12; PostGolgi ctrl: 41*

Results for O=C1NC(=S)N/C1=C/c1ccccn1 ?
HePTP inhibitor: -2

What do the screens show for `Cc1ccc(-c2cc(NC(=O)c3ccncc3)n[nH]2)cc1`?
HePTP inhibitor: 6

Results for CN(C)C(=O)c1cc(F)ccc1Sc1cc(Cl)ccc1Cl ?
E coli WT exp: 12; PLAP activator: 1.9; PostGolgi yeast: -6; PostGolgi ctrl: 6

Results for Cc1cccc(NC(=O)C(=O)NCCCn2ccnc2)c1 ?
HePTP inhibitor: 10

Results for Cc1ccc2oc(-c3cc(NC(=O)c4cc5ccccc5o4)ccc3O)nc2c1 ?
HePTP inhibitor: -11

How did Cc1cccc(-n2c(SCc3ccccc3)nc3ccccc3c2=O)c1 do in these assays?
HePTP inhibitor: 0

What do the screens show for `O=C1OC(c2ccccc2)=N/C1=C/c1ccco1`?
HePTP inhibitor: -2

What do the screens show for `Cc1cccc(N2CCN(C(=O)CCc3nc4ccccc4[nH]3)CC2C)c1` (stereo unspecified)?
E coli WT exp: 9; PLAP activator: 2.2*; PostGolgi yeast: -2; PostGolgi ctrl: 2

How did CC(C)CC(=O)NC(NC(=O)CC(C)C)c1cccc([N+](=O)[O-])c1 do in these assays?
HePTP inhibitor: 56*

Results for O=C(NCCCn1ccnc1)Nc1cccc(Cl)c1 ?
tolC growth inh: -11; E coli WT exp: 14; PLAP activator: 1; PostGolgi yeast: 7; PostGolgi ctrl: 36*; HePTP inhibitor: 1

What do the screens show for `COc1ccc(OC)c(C2C(C(=O)/C=C/c3ccccc3)=C(O)C(=O)N2CCCCCC(=O)O)c1` (stereo unspecified)?
HePTP inhibitor: 78*

What do the screens show for `COc1ccc(-c2ccc(/C=N/NC(=O)C(O)c3ccccc3)o2)cc1Cl` (stereo unspecified)?
HePTP inhibitor: -2

Results for CCOCCn1c(CN(Cc2ccccc2)Cc2ccccc2)nc2c1c(=O)n(C)c(=O)n2C ?
tolC growth inh: 68*; E coli WT exp: -17; PLAP activator: 1.6; PostGolgi yeast: 2; PostGolgi ctrl: 24; HePTP inhibitor: 0

How did O=[N+]([O-])c1cccc(-c2nc(-c3cccs3)c(-c3cccs3)[nH]2)c1 do in these assays?
E coli WT exp: -5; PLAP activator: 0.8; PostGolgi yeast: -4; PostGolgi ctrl: 16

How did CCCOc1ccc(C2C(C(=O)c3ccc(C)o3)=C(O)C(=O)N2Cc2cccnc2)cc1 (stereo unspecified) do in these assays?
tolC growth inh: 67*; PLAP activator: 1.6; HePTP inhibitor: 13

Results for NC1=NC(=O)/C(=C\c2ccc(-c3cccc(C(=O)O)c3)o2)S1 ?
HePTP inhibitor: -5

How did O=C(Nc1ccc(Cl)c(Cl)c1)OCc1cccnc1 do in these assays?
tolC growth inh: 92*; E coli WT exp: 21; PLAP activator: 0.9; PostGolgi yeast: -8; PostGolgi ctrl: 5; HePTP inhibitor: 11

How did Cc1ccc(S(=O)(=O)N2CCCC2C(=O)Nc2nc3ccccc3s2)cc1 (stereo unspecified) do in these assays?
tolC growth inh: 21; E coli WT exp: 4; PLAP activator: 1; PostGolgi yeast: -11; PostGolgi ctrl: 44*

Results for NC(=O)N/N=C/c1ccc(-c2cccc(C(F)(F)F)c2)o1 ?
HePTP inhibitor: -5

What do the screens show for `Cc1nc2cc(-c3ccccc3)nn2c(C)c1CCC(=O)N1CCN(c2ccccc2)CC1`?
E coli WT exp: -4; PLAP activator: 1.6; PostGolgi yeast: 0; PostGolgi ctrl: 45*

How did CCOC(=O)C(C(=O)Nc1ncccn1)C1CCCCC1 (stereo unspecified) do in these assays?
HePTP inhibitor: -6

How did O=C1OC(COc2ccccc2)CN1c1ccc(Cl)c(Cl)c1 (stereo unspecified) do in these assays?
HePTP inhibitor: -1

Results for O=C(c1ccc(Cn2c(=O)[nH]c3ccccc3c2=O)cc1)N1CCN(c2ccccc2)CC1 ?
tolC growth inh: 21; E coli WT exp: -5; PLAP activator: 1; PostGolgi yeast: 2; PostGolgi ctrl: 1; HePTP inhibitor: 3

Results for Cc1ccc(C(O)c2nc3ccccc3n2C(C)C)cc1 (stereo unspecified) ?
tolC growth inh: 38; E coli WT exp: 3; PLAP activator: 2.6*; PostGolgi yeast: 13; PostGolgi ctrl: 9; HePTP inhibitor: 13

What do the screens show for `CC(C)(C)c1ccc(-c2nnc(SCCC#N)n2C2CCCC2)cc1`?
tolC growth inh: 61*; E coli WT exp: -10; PLAP activator: 1; PostGolgi yeast: 0; PostGolgi ctrl: 48*; HePTP inhibitor: 13

What do the screens show for `COc1ccc(Cl)cc1NC(=O)CN(C(=O)c1ccco1)C1CCCCC1`?
tolC growth inh: 12; E coli WT exp: 0; PLAP activator: 1.5; PostGolgi yeast: -1; PostGolgi ctrl: 41*; HePTP inhibitor: 2

Results for COc1cccc(-n2c(O)c(C=NCc3ccccc3F)c(=O)[nH]c2=O)c1 ?
HePTP inhibitor: 7

What do the screens show for `Clc1cccc(-c2nnc(SCc3nc4ccccc4[nH]3)n2Cc2ccco2)c1`?
tolC growth inh: 50; E coli WT exp: 3; PLAP activator: 2.2*; PostGolgi yeast: -6; PostGolgi ctrl: -2; HePTP inhibitor: 5

How did c1csc(CCNc2ncnc3sc4c(c23)CCC4)c1 do in these assays?
tolC growth inh: 60; E coli WT exp: -8; PLAP activator: 1.5; PostGolgi yeast: -1; PostGolgi ctrl: 82*; HePTP inhibitor: 1

Results for CCOC(=O)c1sc(NC(=O)c2ccccc2[N+](=O)[O-])nc1C ?
HePTP inhibitor: 6

Results for C=CCn1c(SCc2ccccc2C#N)nnc1-c1cc(Br)ccc1O ?
tolC growth inh: 38; E coli WT exp: -8; PLAP activator: 1.3; PostGolgi yeast: -8; PostGolgi ctrl: 52*; HePTP inhibitor: -3

High-throughput results from PubChem BioAssay.
